The text below walks through data of ChEMBL document CHEMBL1671684, “In vitro resistance profile of the hepatitis C virus NS3/4A protease inhibitor TMC435” (Antimicrob Agents Chemother, 2010).

Assay [1] relates to Hepatitis C virus. Description: Antiviral activity against Hepatitis C virus infected in HuH7 cells assessed as cell viability at 25 times EC50 after 2 to 3 weeks by neutral red assay in presence of 1,000 ug/ml G418. As to conditions: Hepacivirus hominis; Huh-7. The class given is functional, organism-based. The essentials: (§1)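 Huh7-Luc genotype 1b (con1, clone ET) replicon cells, 20,000 per 10-cm dish in DMEM with 1,000 μg/ml G418. Cells got one inhibitor or a two-inhibitor combination, dosed as multiples of each inhibitor's EC50 from a genotype 1b luciferase replicon assay. Held at 37°C, 5% CO2, with medium plus compound refreshed twice weekly. After 2–3 weeks, surviving colonies were stained with neutral red and counted. Three independent experiments.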

Assay [2] in a line: Inhibition of Hepatitis C virus subtype 5a NS3/4A protease. On the set-up: […].
A short description of assay [3]: Inhibition of Hepatitis C virus subtype 2a NS3/4A protease.
The subject of assay [4] is Hepatitis C virus. Nature of the assay: Antiviral activity against Hepatitis C virus infected in HuH7 cells assessed as cell viability at 2.5 times EC50 after 2 to 3 weeks by neutral red assay in presence of 1,000 ug/ml G418. The class given is functional, organism-based. Particulars: Hepacivirus hominis; Huh-7. The essentials:
as §1

For assay [5], the system named is Hepatitis C virus. Description: Antiviral activity against Hepatitis C virus subtype 2a JFH1 infected in HuH7.5 cells assessed as occurrence of the viral-induced CPE at 4000 nM after 3 days by luciferase reporter assay. The class given is functional, organism-based. Particulars: Hepacivirus hominis.
For assay [6], the system named is Hepatitis C virus. Nature of the assay: Antiviral activity against Hepatitis C virus infected in HuH7 cells assessed as cell viability at 10 times EC50 after 2 to 3 weeks by neutral red assay in presence of 1,000 ug/ml G418. The class given is functional, organism-based. As to conditions: Hepacivirus hominis; Huh-7. The essentials: as §1
Assay [7] relates to Hepatitis C virus. Description: Antiviral activity against Hepatitis C virus subtype 1b infected in HuH7 cells after 72 hrs by luciferase reporter gene assay. As to conditions: genotype 1b, Huh-7, 72 h. In general terms: A reporter such as luciferase makes a cellular process visible.

Usually IC50 stands for the point on the concentration scale where inhibition reaches its midpoint. A low value points to higher potency. The term EC50 denotes the concentration needed to bring the measured effect to its halfway point. Read a high EC50 as lower potency in that assay.

The structures appear in SMILES notation. The source made the active and inactive calls. The rule behind the calls is not given here.

In the case of `COc1ccc2c(O[C@@H]3C[C@H]4C(=O)N[C@]5(C(=O)NS(=O)(=O)C6CC6)C[C@H]5/C=C\CCCCN(C)C(=O)[C@@H]4C3)cc(-c3nc(C(C)C)cs3)nc2c1C` [SIMEPREVIR], the inhibition entry in assay [1], in assay [4] and in assay [6] was “inactive” each time. The IC50 in assay [2] and in assay [3] was under 0.013 µM each time. Further, the inhibition result in assay [5] was “Active”. This compound had an EC50 in assay [7] of 0.008 µM.
